# Assay results: article PMC6959550 (Journal of medicinal chemistry, 2017)
# What was measured:
# [1] = molecular target: T1, TRPV1 (Homo sapiens, UniProt Q8NER1); assay: Activity type at TRPV1
# [2] = molecular target: T1, TRPV1; type: binding; details: human versus rat TRPV1
# [3] = molecular target: T1, TRPV1; assay: Predicted improvement of specific to nonspecific binding from Kd/Ki and Log P; details: from Log P values
# [4] = molecular target: T1, TRPV1; assay: Time course of binding of 13 to human TRPV1 and its release
# How it was run: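 Membranes (~20 μg protein) from CHO cells expressing human TRPV1 were incubated with the tritiated test ligand in DPBS with 0.25 mg/mL BSA at 37 °C for varied times. Alternatively, after 60 min, 50 nM unlabeled reference vanilloid was added for varied times at 37 °C or at 0 °C after chilling. Workup: α1-acid glycoprotein (2 mg/mL stock), 10 min at 0 °C, pelleting, scintillation counting. Values relative to controls; triplicate means.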
# [5] = molecular target: T1, TRPV1; type: binding; details: treated versus control
# T1 sequence (Q8NER1 whole entry): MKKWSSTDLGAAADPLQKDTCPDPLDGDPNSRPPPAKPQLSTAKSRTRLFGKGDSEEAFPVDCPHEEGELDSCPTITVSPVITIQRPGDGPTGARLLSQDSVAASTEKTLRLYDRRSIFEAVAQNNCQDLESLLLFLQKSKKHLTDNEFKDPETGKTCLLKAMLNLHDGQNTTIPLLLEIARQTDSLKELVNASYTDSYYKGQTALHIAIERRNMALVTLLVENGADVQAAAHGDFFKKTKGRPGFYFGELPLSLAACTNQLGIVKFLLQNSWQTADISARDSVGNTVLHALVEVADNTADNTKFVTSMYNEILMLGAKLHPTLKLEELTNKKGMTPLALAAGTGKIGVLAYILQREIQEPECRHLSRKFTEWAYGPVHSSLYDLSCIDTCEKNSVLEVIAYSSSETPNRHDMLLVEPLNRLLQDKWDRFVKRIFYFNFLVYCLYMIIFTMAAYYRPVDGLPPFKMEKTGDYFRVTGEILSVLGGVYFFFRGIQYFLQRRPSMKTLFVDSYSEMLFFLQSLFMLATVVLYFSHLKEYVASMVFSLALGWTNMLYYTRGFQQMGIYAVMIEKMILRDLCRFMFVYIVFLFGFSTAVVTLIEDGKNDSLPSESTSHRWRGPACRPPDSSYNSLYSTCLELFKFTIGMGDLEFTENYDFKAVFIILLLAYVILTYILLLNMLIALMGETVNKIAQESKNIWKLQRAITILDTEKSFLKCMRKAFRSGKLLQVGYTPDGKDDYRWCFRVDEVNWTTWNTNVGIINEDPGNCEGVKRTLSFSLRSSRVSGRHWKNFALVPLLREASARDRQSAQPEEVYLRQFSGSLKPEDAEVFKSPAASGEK
Structure (SMILES),activity [1],human TRPV1 less sensitive (weaker binding) than rat/rodent TRPV1 [2],Improvement over 1 from the formula ((Kd RTX × 10^LogP RTX)/(Ki compound × 10^Log P compound)) [3] [fold],"specific binding at 0 °C over the time for assay workup ([4]; 0 °C, after nonradioactive 1 (50 nM))",time by which specific binding was largely complete ([4]; 37 °C) [min],"time for almost full release of specifically bound ligand ([4]; 37 °C, after nonradioactive 1 (50 nM)) [min]",change of affinity by PMA and cyclosporin A treatment [5]
"CC(C)(C)c1ccc2c(c1)CC[C@H]2NC(=O)Nc1cccc2cnccc12 [A-778317, 1-((R)-5-tert-butyl-indan-1-yl)3-isoquinolin-5-yl-urea]",antagonist,–,–,–,–,–,–
"C=C(C)[C@]12C[C@@H](C)[C@@]34O[C@](Cc5ccccc5)(O[C@@H]1[C@@H]3C=C(COC(=O)Cc1ccc(O)c(OC)c1)C[C@]1(O)C(=O)C(C)=C[C@@H]41)O2 [compound 1, resiniferatoxin]",agonist,approximately 20 fold,1,–,–,–,–
"CC1CCN(c2nc(C(F)(F)F)ccc2CNC(=O)Nc2cccc3c2OCC(=O)N3)CC1 [compound 12, 1-((2-(4-methylpiperidin-1-yl)-6-(trifluoromethyl)pyridin-3-yl)methyl)-3-(3-oxo-3,4-dihydro-2H-benzo[b][1,4]oxazin-8-yl)urea]",antagonist,–,45.6,–,–,–,–
"[3H]CC1([3H])CCN(c2nc(C(F)(F)F)ccc2CNC(=O)Nc2cccc3c2OCC(=O)N3)CC1 [compound 13, 1-((2-(4-(methyl-[^3H])piperidin-1-yl-4-[^3H])-6-(trifluoromethyl)pyridin-3-yl)methyl)-3-(3-oxo-3,4-dihydro-2H-benzo[b][1,4]oxazin-8-yl)urea]",–,–,–,stable,≤ 5,≤ 2,no appreciable change
